This note sets out measurements from ChEMBL document CHEMBL1806486, “Discovery and evaluation of 3-phenyl-1H-5-pyrazolylamine-based derivatives as potent, selective and efficacious inhibitors of FMS-like tyrosine kinase-3 (FLT3)” (Bioorg Med Chem, 2011).

Each structure is given as a SMILES string. The source made the active and inactive calls. The calls are words filed in the database; no cut-off is given here.

In general, inhibition refers to the relative decrease from the control value, in per cent. As usually defined, the GI50 is the concentration at which growth is held to half of that of the control. For orientation: IC50 means the point on the concentration scale where inhibition reaches its midpoint. By half-life is commonly meant how long it takes for the measured level to halve. Broadly, the AUC(0-inf) is the area under the concentration-time curve extrapolated to infinity.

Data set [1] concerns the target Mast/stem cell growth factor receptor Kit (Homo sapiens) (UniProt P10721). Put plainly: Inhibition of c-Kit at 0.1 uM.
For data set [2], the system named is MOLT-4. Put plainly: Antiproliferation activity against human MOLT4 after 72 hrs by MTS method. Particulars: MOLT-4, 72 h. Type of data set: functional. (In general: Formazan colour is commonly taken as a measure of viable cells.)
Data set [3] has as its target T1, Aurora kinase A (Homo sapiens, UniProt O14965).
T1 sequence (O14965 whole entry): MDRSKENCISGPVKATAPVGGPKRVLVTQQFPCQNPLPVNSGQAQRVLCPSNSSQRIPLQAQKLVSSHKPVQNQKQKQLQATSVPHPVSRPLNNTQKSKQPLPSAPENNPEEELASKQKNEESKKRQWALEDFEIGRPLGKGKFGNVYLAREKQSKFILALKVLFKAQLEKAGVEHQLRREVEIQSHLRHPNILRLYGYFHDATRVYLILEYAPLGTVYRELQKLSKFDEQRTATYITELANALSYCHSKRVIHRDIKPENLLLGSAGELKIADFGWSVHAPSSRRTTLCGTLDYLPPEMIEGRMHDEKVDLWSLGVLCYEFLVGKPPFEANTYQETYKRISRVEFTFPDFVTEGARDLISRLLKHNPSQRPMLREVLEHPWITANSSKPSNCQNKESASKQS
Briefly: Inhibition of recombinant GST-tagged Aurora A expressed in Sf9 insect cells after 90 mins by Kinase-Glo assay. The gist of the method:
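GST-Aurora A kinase domain (S123–S401, 150 ng) from Sf9 cells. Buffer was 50 mM Tris-HCl pH 7.4 with 10 mM NaCl, 10 mM MgCl2, 0.01% BSA and 1 mM DTT. Kinase-Glo Plus was added for 20 min at 25 °C before the luminescence read.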

Data set [4] concerns MV4-11. Briefly: Antitumor activity against human MV4-11 cells xenografted in athymic nu/nu nude mouse assessed as inhibition of tumor growth at 50 mg/kg, iv qd for 1 to 5 and 8 to 12 days measured after completion of treatment. The arrangement: dose 50 mg/kg. Type of data set: functional, organism-based. The gist of the method: (§1)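 Nude nu/nu mice (9 weeks old) received 1 × 10^6 MV4;11 cells s.c. in the left flank. Treatment began at a mean tumor volume of about 500 mm3, with n = 8 per group. Dosing was iv once daily at 10, 25 or 50 mg/kg on days 1–5 and 8–12, in DMSO/Cremophor/saline vehicle, with vehicle controls. Tumor volume was measured by caliper as (width × length²)/2.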
A general note: In xenograft studies the graft and the host belong to different species.

The target of data set [5] is T2, Receptor-type tyrosine-protein kinase FLT3 (Homo sapiens, UniProt P36888).
T2 sequence (P36888 whole entry): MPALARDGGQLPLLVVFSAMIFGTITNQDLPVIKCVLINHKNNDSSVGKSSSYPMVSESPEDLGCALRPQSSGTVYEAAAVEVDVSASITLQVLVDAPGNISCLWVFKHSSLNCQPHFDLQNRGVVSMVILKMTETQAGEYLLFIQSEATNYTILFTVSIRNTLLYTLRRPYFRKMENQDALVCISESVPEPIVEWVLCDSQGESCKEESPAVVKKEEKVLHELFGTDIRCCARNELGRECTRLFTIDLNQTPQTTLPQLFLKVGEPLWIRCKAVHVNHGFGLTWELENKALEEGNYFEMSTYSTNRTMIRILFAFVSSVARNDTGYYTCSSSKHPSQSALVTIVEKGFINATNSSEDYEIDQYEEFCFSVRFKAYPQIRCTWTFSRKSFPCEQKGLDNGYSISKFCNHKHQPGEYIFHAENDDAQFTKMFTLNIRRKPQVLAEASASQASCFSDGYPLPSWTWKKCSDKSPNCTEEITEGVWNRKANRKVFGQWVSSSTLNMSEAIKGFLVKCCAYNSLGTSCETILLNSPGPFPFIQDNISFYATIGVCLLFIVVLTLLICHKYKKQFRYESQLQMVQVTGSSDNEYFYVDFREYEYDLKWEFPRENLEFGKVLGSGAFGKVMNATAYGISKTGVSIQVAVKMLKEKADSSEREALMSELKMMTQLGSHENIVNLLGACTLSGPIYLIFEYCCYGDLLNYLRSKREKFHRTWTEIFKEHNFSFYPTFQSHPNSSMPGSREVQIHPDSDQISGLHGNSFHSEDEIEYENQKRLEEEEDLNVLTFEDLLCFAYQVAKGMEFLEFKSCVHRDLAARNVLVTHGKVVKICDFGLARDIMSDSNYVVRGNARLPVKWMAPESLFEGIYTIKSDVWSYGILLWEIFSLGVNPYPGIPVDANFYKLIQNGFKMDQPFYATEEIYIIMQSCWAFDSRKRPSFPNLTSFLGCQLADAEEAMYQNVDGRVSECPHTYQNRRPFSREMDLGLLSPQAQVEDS
Briefly: Inhibition of GST-tagged FLT3 expressing wild type kinase domain expressed in Sf9 insect cells after 4 hrs by Kinase-Glo assay. A general note: Kinase-Glo measures the ATP left after a reaction by luminescence.

Data set [6] has as its system MV4-11. Briefly: Antiproliferation activity against FLT3/ITD harboring human MV4-11 cells after 72 hrs by MTS method. Type of data set: functional. Particulars: MV4-11, 72 h.
The nature of data set [7]: Half life in Sprague-Dawley rat at 5 mg/kg, iv and 20 mg/kg, po. Type of data set: ADME, organism-based. As to conditions: in vivo.
In data set [8] the target is Proto-oncogene tyrosine-protein kinase Src (Homo sapiens) (UniProt P12931). Put plainly: Inhibition of SRC at 0.1 uM.
The test system of data set [9] is MV4-11. Briefly: Antitumor activity against human MV4-11 cells xenografted in athymic nu/nu nude mouse assessed as tumor regrowth at 50 mg/kg, iv qd for 1 to 5 and 8 to 12 days measured after 20 days. The arrangement: dose 50 mg/kg. Type of data set: functional, organism-based. The gist of the method: as §1
Data set [10] in a line: AUC (0 to infinity) in Sprague-Dawley rat at 5 mg/kg, iv and 20 mg/kg, po. Type of data set: ADME, organism-based. Particulars: plasma.
Data set [11] has as its target Platelet-derived growth factor receptor alpha (Homo sapiens) (UniProt P16234). Put plainly: Inhibition of PDGFR alpha at 0.1 uM.
Data set [12] has as its system MOLM-13. Briefly: Antitumor activity against human MOLM13 cells xenografted in athymic nu/nu nude mouse assessed as inhibition of tumor growth at 10 mg/kg, iv qd administered for 1 to 5 and 8 to 12 days measured during first 5 days of treatment. Further details: dose 10 mg/kg. Type of data set: functional, organism-based. The gist of the method: (§2)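 Athymic nu/nu mice (9 weeks old) received 1 × 10^6 MOLM-13 cells s.c. in the left flank. They were randomized at a mean tumor volume of about 200 mm3, with 7–8 per group. Dosing was iv once daily at 10 or 50 mg/kg on days 1–5 and 8–12, in 10% DMSO/20% Cremophor/70% saline. Vehicle controls were dosed the same way. Caliper volume = (width × length²)/2, reported as mean ± SEM.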

Data set [13] can be described thus: Antiproliferation activity against human RS4:11 cells expressing wild type FLT3 after 72 hrs by MTS method. Type of data set: functional. Particulars: RS4-11, 72 h.
Data set [14] deals with MOLM-13. Briefly: Antitumor activity against human MOLM13 cells xenografted in athymic nu/nu nude mouse assessed as tumor growth regression at 50 mg/kg, iv qd administered for 1 to 5 and 8 to 12 days. The arrangement: dose 50 mg/kg. Type of data set: functional, organism-based. The gist of the method:
as §2

For data set [15], the system named is K562. Put plainly: Antiproliferation activity against human K562 cells expressing wild type BCR/ABL after 72 hrs by MTS method. Type of data set: functional. Particulars: K562, 72 h.
For data set [16], the system named is Mus musculus. Briefly: Toxicity in athymic nu/nu nude mouse harboring xenografted huma MOLM13 cells assessed as reduction of body weight at 50 mg/kg, iv for continuous 5 days. Type of data set: organism-based, MOLM-13. The arrangement: dose 50 mg/kg, route intravenous; scale not given: the % may be the effect or the level left. Particulars: in vivo, 120 h.

Chain of Platelet-derived growth factor receptor alpha (Homo sapiens) (P16234 whole entry): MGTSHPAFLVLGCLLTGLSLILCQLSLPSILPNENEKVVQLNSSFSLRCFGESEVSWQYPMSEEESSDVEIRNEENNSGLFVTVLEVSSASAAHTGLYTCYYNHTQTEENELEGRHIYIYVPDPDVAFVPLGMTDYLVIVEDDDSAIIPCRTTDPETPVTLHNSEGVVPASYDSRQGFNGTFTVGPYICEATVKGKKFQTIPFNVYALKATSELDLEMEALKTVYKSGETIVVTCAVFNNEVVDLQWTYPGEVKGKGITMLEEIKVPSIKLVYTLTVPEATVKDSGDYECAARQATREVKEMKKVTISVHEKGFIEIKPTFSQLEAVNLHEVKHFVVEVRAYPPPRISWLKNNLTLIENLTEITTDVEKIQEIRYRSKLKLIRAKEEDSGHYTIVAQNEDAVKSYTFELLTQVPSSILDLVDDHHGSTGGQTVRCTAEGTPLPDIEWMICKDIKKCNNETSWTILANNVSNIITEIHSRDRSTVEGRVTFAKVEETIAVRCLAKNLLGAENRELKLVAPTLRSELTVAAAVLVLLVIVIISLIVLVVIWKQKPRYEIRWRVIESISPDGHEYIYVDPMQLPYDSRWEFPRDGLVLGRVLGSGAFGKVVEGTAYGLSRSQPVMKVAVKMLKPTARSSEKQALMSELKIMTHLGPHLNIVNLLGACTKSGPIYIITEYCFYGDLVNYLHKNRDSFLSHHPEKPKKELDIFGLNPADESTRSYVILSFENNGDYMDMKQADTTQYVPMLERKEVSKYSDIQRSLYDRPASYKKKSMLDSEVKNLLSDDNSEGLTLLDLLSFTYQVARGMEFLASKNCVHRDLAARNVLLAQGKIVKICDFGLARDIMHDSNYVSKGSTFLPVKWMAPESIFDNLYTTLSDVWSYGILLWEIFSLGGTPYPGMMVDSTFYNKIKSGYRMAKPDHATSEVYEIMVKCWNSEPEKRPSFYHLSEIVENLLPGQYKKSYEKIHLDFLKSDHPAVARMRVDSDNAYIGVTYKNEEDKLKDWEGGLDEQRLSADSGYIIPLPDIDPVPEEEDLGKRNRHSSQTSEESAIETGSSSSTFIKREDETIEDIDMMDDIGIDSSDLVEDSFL
Chain of Mast/stem cell growth factor receptor Kit (Homo sapiens) (P10721 whole entry): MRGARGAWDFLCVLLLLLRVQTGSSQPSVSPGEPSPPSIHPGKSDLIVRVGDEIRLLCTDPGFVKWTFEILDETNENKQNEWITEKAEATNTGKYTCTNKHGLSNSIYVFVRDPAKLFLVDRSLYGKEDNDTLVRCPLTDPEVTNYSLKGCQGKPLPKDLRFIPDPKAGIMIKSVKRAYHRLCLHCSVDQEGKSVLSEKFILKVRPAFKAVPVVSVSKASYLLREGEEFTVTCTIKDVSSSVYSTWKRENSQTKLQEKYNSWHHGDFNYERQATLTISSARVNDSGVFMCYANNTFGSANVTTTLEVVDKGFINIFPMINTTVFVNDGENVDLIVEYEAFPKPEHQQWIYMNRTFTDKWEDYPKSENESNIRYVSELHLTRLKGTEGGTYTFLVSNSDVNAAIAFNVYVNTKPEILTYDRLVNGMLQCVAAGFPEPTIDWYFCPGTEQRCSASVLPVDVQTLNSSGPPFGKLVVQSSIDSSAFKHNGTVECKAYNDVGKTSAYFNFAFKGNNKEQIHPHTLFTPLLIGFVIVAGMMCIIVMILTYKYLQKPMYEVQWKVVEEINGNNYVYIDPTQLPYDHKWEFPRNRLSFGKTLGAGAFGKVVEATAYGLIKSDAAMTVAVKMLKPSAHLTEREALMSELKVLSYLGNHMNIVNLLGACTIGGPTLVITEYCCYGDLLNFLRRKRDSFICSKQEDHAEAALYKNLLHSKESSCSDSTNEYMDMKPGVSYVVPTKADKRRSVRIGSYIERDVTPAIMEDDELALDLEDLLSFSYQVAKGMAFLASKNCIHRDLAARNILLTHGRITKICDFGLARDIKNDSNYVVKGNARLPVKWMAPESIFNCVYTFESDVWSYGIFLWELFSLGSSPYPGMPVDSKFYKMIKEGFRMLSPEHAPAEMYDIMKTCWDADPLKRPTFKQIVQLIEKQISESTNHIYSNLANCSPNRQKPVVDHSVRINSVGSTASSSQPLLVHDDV
Chain of Proto-oncogene tyrosine-protein kinase Src (Homo sapiens) (P12931 2-536 limits assumed): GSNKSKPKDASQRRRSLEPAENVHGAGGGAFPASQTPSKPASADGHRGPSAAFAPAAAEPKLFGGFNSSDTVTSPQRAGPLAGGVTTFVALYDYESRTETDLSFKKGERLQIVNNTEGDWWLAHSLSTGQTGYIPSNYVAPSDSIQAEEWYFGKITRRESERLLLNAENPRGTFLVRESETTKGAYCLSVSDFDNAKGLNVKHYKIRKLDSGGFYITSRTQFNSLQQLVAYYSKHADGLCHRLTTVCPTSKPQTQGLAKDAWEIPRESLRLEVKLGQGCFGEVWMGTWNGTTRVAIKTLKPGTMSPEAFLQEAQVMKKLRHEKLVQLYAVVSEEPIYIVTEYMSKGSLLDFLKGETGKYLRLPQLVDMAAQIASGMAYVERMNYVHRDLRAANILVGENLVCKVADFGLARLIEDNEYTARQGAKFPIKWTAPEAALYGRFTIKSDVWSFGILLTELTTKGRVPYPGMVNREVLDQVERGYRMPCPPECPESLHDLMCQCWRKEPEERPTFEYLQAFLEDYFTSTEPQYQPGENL

Consider `Cc1nc(Nc2cc(-c3cccc(NS(=O)(=O)c4ccccc4)c3)n[nH]2)cc(N2CCN(C)CC2)n1`, for which the inhibition was 27% in [1], 44% in data set [8] and 24% in data set [11]. For the same molecule, the GI50 in data set [2] is 7400 nM; in data set [6] it was 27 nM; in [13], 10000 nM; in [15], > 10000 nM. The IC50 came out at 290 nM in data set [3] and 6 nM in [5]. Besides, the outcome in [4], in data set [12] and in [14] was Active. The half-life in data set [7] was 4.2 h. Besides, in [9], the outcome was inactive. In [10], this molecule returned an AUC(0-inf) of 1400 ng·h/mL. Also, in data set [16], the Activity is on record as < 3%.
